Results on five compounds are retold here after ChEMBL document CHEMBL3271965, “Synthesis and anti-DNA -virus activity of the 5'-monophosphate and the cyclic 3',5'-monophosphate of 9-(beta-D-xylofuranosyl) guanine” (J Med Chem, 1976).

Values after ≈ are worked out from the molar mass of the structure shown. Active and inactive are the calls of the source. No cut-off for these calls is given here.

Data set [1] in a line: Cytotoxicity against human KB cells after 72 hrs. It is filed as cell-based.
The nature of data set [2]: Therapeutic index, ratio of MTD for Swiss mouse to MID for Herpesvirus 1 123 infected in Swiss mouse. The conditions noted are these: read-out: TI. The gist of the method: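 Therapeutic index = maximum tolerated dose / minimum inhibitory dose, based on survivors/total among treated infected mice. The ic regimen was a single MTD dose at 6 h post-inoculation. The ip regimen was b.i.d. ×9 from 4 h. Uninfected toxicity controls were run alongside.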

Data set [3] concerns Mus musculus. The data set is described as follows: Toxicity in Swiss mouse assessed as weight loss at 52 mg/kg/day, ip. It is filed as organism-based. On the set-up: route intraperitoneal. The note with it: in vivo. The gist of the method:
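Uninfected toxicity-control Swiss mice (18-20 g) dosed intraperitoneally b.i.d. ×9 at 104 or 52 mg/kg/day, in parallel with the infected groups. Body weight and survivors/total recorded.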

Data set [4] deals with Vaccinia virus. The data set is described as follows: Antiviral activity against Vaccinia virus infected in human KB cells assessed as virus-induced cytopathic effect after 72 hrs. It is filed as functional, organism-based. The note with it: Orthopoxvirus vaccinia. A general note: Cytopathic effects are the visible damage that an infection or toxin causes in cultured cells.

For data set [5], the system named is Human alphaherpesvirus 1. The data set is described as follows: Antiviral activity against Herpesvirus 1 123 infected in Swiss mouse assessed as increase in survival at 52 mg/kg/day, ip. It is filed as functional, organism-based. The gist of the method: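 Encephalitis induced in 18-20-g Swiss mice by intracerebral LD₇₅ of herpes virus type 1 strain 123. Drug given intraperitoneally b.i.d. ×9 starting 4 h post-inoculation at 104, 52 or 26 mg/kg/day, with saline controls. Survivors/total compared by Fisher's exact test; survival time compared by t test.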

Data set [6] relates to Human alphaherpesvirus 1. The data set can be described thus: Antiviral activity against Herpesvirus 1 infected in human KB cells assessed as virus-induced cytopathic effect after 72 hrs. It is filed as functional. The note with it: Human alphaherpesvirus 1, 72 h. The gist of the method: (§1)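 KB (human nasopharyngeal carcinoma) monolayers, 18-24 h old, infected with 320 CCID₅₀ of herpes virus type 1 or type 2. Compound added within 15 min at half-log dilutions from 1000 to 1 μg/ml. Incubated 72 h at 37°. CPE scored microscopically 0-4. Virus rating is the summed (virus control − treated) CPE differences across drug levels, halved at levels showing partial toxicity.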

In data set [7] the test system is Human alphaherpesvirus 1. The data set is described as follows: Antiviral activity against Herpesvirus 1 123 infected in Swiss mouse assessed as increase in survival time at 26 mg/kg/day, ip relative to control. It is filed as functional, organism-based. Summed up:
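Dosed intraperitoneally b.i.d. for 9 days, starting 4 h after virus inoculation. Infected animals were compared with saline controls. Survival time was assessed by t test.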

In data set [8] the test system is Human alphaherpesvirus 1. The data set can be described thus: Antiviral activity against Herpesvirus 1 123 infected in Swiss mouse assessed as increase in survival at 0.31 to 1.25 mg/kg, ic administered as single dose 6 hrs post infection relative to control. It is filed as functional, organism-based. Summed up:
(§2)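 18-20-g Swiss mice inoculated intracerebrally with an LD₇₅ of herpes virus type 1 strain 123 to induce encephalitis. One intracerebral drug treatment given 6 h after virus inoculation. Survivors counted against untreated infected controls.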

Data set [9] deals with Human alphaherpesvirus 2. The data set can be described thus: Antiviral activity against Herpesvirus 2 infected in human KB cells assessed as virus-induced cytopathic effect after 72 hrs. It is filed as functional, organism-based. Summed up: as §1
Data set [10] has as its system Human alphaherpesvirus 1. The data set can be described thus: Antiviral activity against Herpesvirus 1 123 infected in Swiss mouse assessed as increase in survival at MTD, ic administered as single dose 6 hrs post infection relative to control. It is filed as functional, organism-based. Summed up: as §2

As for `Nc1nc2c(ncn2[C@@H]2O[C@H](CO)[C@H](O)[C@H]2O)c(=O)[nH]1`, the MCC at 72 h in data set [1] came to 10 µg/mL.

Turning to `Nc1nc2c(ncn2[C@@H]2O[C@@H]3COP(=O)(O)O[C@@H]3[C@H]2O)c(=O)[nH]1`, in [2], the selectivity ratio is not below 4. For the same compound, the Activity entry in data set [3] is “Toxic”. In data set [4], the result was inactive. The result in data set [5], in data set [8], in data set [9] and in data set [10] was Active. Also, the MIC in [6] is 32 µg/mL (≈ 92.7 µM). For the same compound, the Survival entry in data set [7] was “Active”. Further, in data set [1], the MCC at 72 h worked out at 32 µg/mL.

On to `Nc1nc(O)c2ncn([C@@H]3O[C@H](CO)[C@H](O)[C@H]3O)c2n1`, for which, in data set [4], the result was inactive. Moreover, the MIC in data set [6] amounted to 10 µg/mL (≈ 35.3 µM). In addition, the outcome in [9] and in data set [10] was Active.

For `Nc1ncnc2c1ncn2[C@@H]1O[C@H](CO)[C@@H](O)[C@@H]1O` [VIDARABINE], the outcome in data set [4], in data set [9] and in data set [10] was Active. Moreover, the MIC in data set [6] was found to be 3.2 µg/mL (≈ 12 µM). The MCC at 72 h in data set [1] amounted to 3.2 µg/mL.

`Nc1nc(O)c2ncn([C@@H]3O[C@H](COP(=O)(O)O)[C@H](O)[C@H]3O)c2n1`: the outcome in data set [4] was inactive. Also, the MIC in [6] amounted to 10 µg/mL (≈ 27.5 µM). In data set [1], this compound came in with an MCC at 72 h of 3.2 µg/mL. The result in data set [9] and in [10] was Active.
